Assay results gathered from unrelated publications.
Compare with care: the assays were run in different laboratories.
Target: Homeodomain-interacting protein kinase 3 (HIPK3, Homo sapiens, UniProt Q9H422)

O=C(O)c1cc(-c2ccc(C3CCNCC3)cc2)c2ccc(-c3ccc(C(F)(F)F)cc3)cc2c1
remaining binding (cell-free assay, competition with immobilised ligand; 1 µM): 100%

CN(C)c1ncc(F)c(-c2cnn3ncccc23)n1
remaining binding (binding; 1 µM): 65%

CCCCN(CCCC)C(=O)CN1C[C@@H](c2cc(OC)c3c(c2)OCO3)[C@H](C(=O)O)[C@H]1CC(C)(C)CCC
remaining binding (cell-free assay, competition with immobilised ligand; 1 µM): 100%

COc1ccnn2ncc(-c3ccnc(N(C)C)n3)c12
remaining binding (binding; 1 µM): 80%

c1cncc(-c2cccc(Nc3nccc(NC4CCCCC4)n3)c2)c1
remaining binding (binding, competition with immobilised ligand; 10 µM): 57%

Nc1ncc2c(n1)-c1c([nH]c3ccc(C#CC4CC4)cc13)CCCC2
remaining binding (binding, competition with immobilised ligand; 1 µM): 78%

CN(C)c1nccc(-c2cnc3ncccn23)n1
remaining binding (binding; 1 µM): 46%

CS(=O)(=O)c1cc(C2(NC(=O)c3cncc4c3cnn4-c3ccc(F)cc3)CC2)ccn1
remaining binding (cell-free assay, competition with immobilised ligand; 1 µM): 85%

Cc1cnn2ncc(-c3ccnc(N(C)C)n3)c2c1
remaining binding (binding; 1 µM): 68%

CCS(=O)(=O)c1cc2cc(C[C@@](O)(CC(C)(C)c3ccc(F)cc3C(N)=O)C(F)(F)F)[nH]c2cn1
remaining binding (cell-free assay, competition with immobilised ligand; 1 µM): 65%

O=C(c1ccc(Nc2ncc(Cl)c(-c3ccc(Cl)s3)n2)cc1)N1CCC(N2CCCC2)CC1
remaining binding (binding, competition with immobilised ligand; 1 µM): 3.5%

COc1cnc(Nc2cccc(S(N)(=O)=O)c2)nc1N1CCN(c2ccccc2)C(=O)C1
remaining binding (binding, competition with immobilised ligand; 1 µM): 82%

O=C(Nc1ccc(Oc2ccc(F)cc2)cc1)N1CCc2ncccc2[C@H]1c1ccc(F)cc1
remaining binding (cell-free assay, competition with immobilised ligand; 1 µM): 92%

C=CC(=O)N1CCC(C(=O)NCC(=O)N2CCN(c3nc(-c4cnc(N)nc4C(F)F)nc(N4CCOCC4)n3)CC2)CC1
remaining binding (binding, competition with immobilised ligand; 1 µM): 100%

C[C@@H]1CCN(c2nccc(-c3cnn4ncccc34)n2)C1
remaining binding (binding; 1 µM): 68%

O=C(Nc1c[nH]nc1C(=O)NC1CCNCC1)c1cc(F)cc(F)c1
remaining binding (binding, competition with immobilised ligand; 1 µM): 41%

N[C@@H]1CCN(c2nccc(-c3cnn4ncccc34)n2)C1
remaining binding (binding; 1 µM): 83%

Cc1cc(NC(=O)c2cccc(S(F)(F)(F)(F)F)c2)cc(-n2ccn3nc(-c4cccnc4)cc23)c1
remaining binding (cell-free assay, competition with immobilised ligand; 1 µM): 88.8%

O=C(c1ccc(Nc2nccc(-c3cc4ccccc4s3)n2)cc1)N1CCC(N2CCCC2)CC1
remaining binding (binding, competition with immobilised ligand; 1 µM): 19%

COc1cnc(Nc2cccc(S(N)(=O)=O)c2)nc1N1CCN(c2ccccc2)CC1
remaining binding (binding, competition with immobilised ligand; 1 µM): 100%

CN(C)c1nccc(-c2cnn3ncccc23)n1
remaining binding (binding; 1 µM): 51%

O=C(NCCCN1CCOCC1)c1ccc(Nc2ncc(Cl)c(-c3ccc(Cl)s3)n2)cc1
remaining binding (binding, competition with immobilised ligand; 1 µM): 15%
